Where “and” joins values, the source holds several entries; their conditions need not be identical. Identical values can stand only once.
Columns and labels:
[1] = target: Serotonin (5-HT) receptor (Rattus norvegicus) (UniProt P35563+P35365+P32305+P31388+Q9JJ16+P28564+P30994+Q62758+P08909+P14842+P30940+P35364+P19327+P28565); assay: Dose corresponding to half-maximal decrease of 5-HTP formation in the limbic and striatal parts of rat brain; assay type: functional, tissue-based
[2] = target: T1, Dopamine receptor (Rattus norvegicus) (UniProt P25115+P19020+P30729+P18901+P61169); assay: In vivo accumulation of DOPA in limbic of rat brain at a dose of 53 umol/kg.; assay type: functional, organism-based
Procedure, shortened: (§1)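 Rats, reserpine-pretreated (5 mg/kg, i.e. 9 μmol/kg sc, 6 h before) or nonpretreated, given test hydrochloride sc in the neck (injection volume 5 mL/kg). Decarboxylase inhibitor NSD 1015 (100 mg/kg ip or 60 mg/kg sc) given 30 min later; decapitation after another 30 min. Brain dissected on ice into striatum, limbic system, hemispheres, brain stem. Homogenized in 0.1 M perchloric acid with α-methyl-DOPA internal standard; DOPA measured by ion-pair reversed-phase HPLC with electrochemical detection.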

[3] = target: T1, Dopamine receptor (Rattus norvegicus); assay: In vivo accumulation of DOPA in hemisphere of rat brain at a dose of 53 umol/kg.; assay type: functional, organism-based; procedure, shortened: as §1
[4] = system: Rattus norvegicus; assay: In vivo accumulation of DOPA in brain stem of rat brain at a dose of 0.32 umol/kg.; assay type: functional
Procedure, shortened: (§2)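 Hydrochlorides given sc in the neck (5 mL/kg) to rats, either untreated or reserpine-pretreated (5 mg/kg sc, 6 h before). Decarboxylase inhibitor NSD 1015 (100 mg/kg ip or 60 mg/kg sc) given 30 min later; rats decapitated after another 30 min. Striatum, limbic system, hemispheres and brain stem dissected on ice and homogenized in 0.1 M perchloric acid with α-methyl-DOPA internal standard. DOPA, DA, 5-HTP and 5-HT measured by ion-pair reversed-phase HPLC with electrochemical detection.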

[5] = system: Rattus norvegicus; assay: In vivo accumulation of DOPA in brain stem of rat brain at a dose of 1 umol/kg.; assay type: functional; procedure, shortened: as §2
[6] = system: Rattus norvegicus; assay: In vivo accumulation of DOPA in brain stem of rat brain at a dose of 3.2 umol/kg.; assay type: functional; procedure, shortened: as §2
[7] = system: Rattus norvegicus; assay: In vivo accumulation of 5-HT in striatum of rat brain at a dose of 0.32 umol/kg.; assay type: functional; procedure, shortened: as §2
[8] = system: Rattus norvegicus; assay: In vivo accumulation of 5-HT in striatum of rat brain at a dose of 1 umol/kg.; assay type: functional; procedure, shortened: as §2
[9] = system: Rattus norvegicus; assay: In vivo accumulation of 5-HT in striatum of rat brain at a dose of 3.2 umol/kg.; assay type: functional; procedure, shortened: as §2
[10] = system: Rattus norvegicus; assay: In vivo accumulation of 5-HTP in striatum of rat brain at a dose of 0.32 umol/kg.; assay type: functional; procedure, shortened: as §2
[11] = system: Rattus norvegicus; assay: In vivo accumulation of 5-HTP in striatum of rat brain at a dose of 1 umol/kg.; assay type: functional; procedure, shortened: as §2
[12] = system: Rattus norvegicus; assay: In vivo accumulation of 5-HTP in striatum of rat brain at a dose of 3.2 umol/kg.; assay type: functional; procedure, shortened: as §2
[13] = system: Rattus norvegicus; assay: In vivo accumulation of DA in striatum of rat brain at a dose of 0.32 umol/kg.; assay type: functional; procedure, shortened: as §2
[14] = system: Rattus norvegicus; assay: In vivo accumulation of DA in striatum of rat brain at a dose of 1 umol/kg.; assay type: functional; procedure, shortened: as §2
[15] = system: Rattus norvegicus; assay: In vivo accumulation of DA in striatum of rat brain at a dose of 3.2 umol/kg.; assay type: functional; procedure, shortened: as §2
[16] = system: Rattus norvegicus; assay: In vivo accumulation of DOPA in limbic of rat brain at a dose of 0.32 umol/kg.; assay type: functional; procedure, shortened: as §1
[17] = system: Rattus norvegicus; assay: In vivo accumulation of DOPA in limbic of rat brain at a dose of 1 umol/kg.; assay type: functional; procedure, shortened: as §1
[18] = system: Rattus norvegicus; assay: In vivo accumulation of DOPA in limbic of rat brain at a dose of 3.2 umol/kg.; assay type: functional; procedure, shortened: as §1
[19] = system: Rattus norvegicus; assay: In vivo accumulation of 5-HTP in hemisphere of rat brain at a dose of 0.32 umol/kg.; assay type: functional; procedure, shortened: as §2
[20] = system: Rattus norvegicus; assay: In vivo accumulation of 5-HTP in hemisphere of rat brain at a dose of 1 umol/kg.; assay type: functional; procedure, shortened: as §2
[21] = system: Rattus norvegicus; assay: In vivo accumulation of 5-HTP in hemisphere of rat brain at a dose of 3.2 umol/kg.; assay type: functional; procedure, shortened: as §2
[22] = system: Rattus norvegicus; assay: In vivo accumulation of DOPA in hemisphere of rat brain at a dose of 0.32 umol/kg.; assay type: functional; procedure, shortened: as §1
[23] = system: Rattus norvegicus; assay: In vivo accumulation of DOPA in hemisphere of rat brain at a dose of 3.2 umol/kg.; assay type: functional; procedure, shortened: as §1
[24] = system: Rattus norvegicus; assay: In vivo accumulation of 5-HTP in brain stem of rat brain at a dose of 0.32 umol/kg.; assay type: functional; procedure, shortened: as §2
[25] = system: Rattus norvegicus; assay: In vivo accumulation of 5-HTP in brain stem of rat brain at a dose of 1 umol/kg.; assay type: functional; procedure, shortened: as §2
[26] = system: Rattus norvegicus; assay: In vivo accumulation of 5-HTP in brain stem of rat brain at a dose of 3.2 umol/kg.; assay type: functional; procedure, shortened: as §2
[27] = system: Rattus norvegicus; assay: In vivo accumulation of DOPA in striatum of rat brain at a dose of 0.32 umol/kg.; assay type: functional; procedure, shortened: as §1
[28] = system: Rattus norvegicus; assay: In vivo accumulation of DOPA in striatum of rat brain at a dose of 1 umol/kg.; assay type: functional; procedure, shortened: as §1
[29] = system: Rattus norvegicus; assay: In vivo accumulation of DOPA in striatum of rat brain at a dose of 3.2 umol/kg.; assay type: functional; procedure, shortened: as §1
[30] = system: Rattus norvegicus; assay: In vivo accumulation of 5-HTP in limbic of rat brain at a dose of 1 umol/kg.; assay type: functional; procedure, shortened: as §2
[31] = system: Rattus norvegicus; assay: In vivo accumulation of 5-HTP in limbic of rat brain at a dose of 3.2 umol/kg.; assay type: functional; procedure, shortened: as §2
[32] = system: Rattus norvegicus; assay: In vivo accumulation of 5-HT in limbic of rat brain at a dose of 0.32 umol/kg.; assay type: functional; procedure, shortened: as §2
[33] = system: Rattus norvegicus; assay: In vivo accumulation of 5-HT in limbic of rat brain at a dose of 1 umol/kg.; assay type: functional; procedure, shortened: as §2
[34] = system: Rattus norvegicus; assay: In vivo accumulation of 5-HT in limbic of rat brain at a dose of 3.2 umol/kg.; assay type: functional; procedure, shortened: as §2
[35] = system: Rattus norvegicus; assay: In vivo accumulation of 5-HTP in limbic of rat brain at a dose of 0.32 umol/kg.; assay type: functional; procedure, shortened: as §2
[36] = system: Rattus norvegicus; assay: In vivo accumulation of DOPA in brain stem of rat brain at a dose of 0.1 umol/kg.; assay type: functional; procedure, shortened: as §2
[37] = system: Rattus norvegicus; assay: In vivo accumulation of 5-HT in striatum of rat brain at a dose of 0.1 umol/kg.; assay type: functional; procedure, shortened: as §2
[38] = system: Rattus norvegicus; assay: In vivo accumulation of 5-HTP in striatum of rat brain at a dose of 0.1 umol/kg.; assay type: functional; procedure, shortened: as §2
[39] = system: Rattus norvegicus; assay: In vivo accumulation of DA in striatum of rat brain at a dose of 0.1 umol/kg.; assay type: functional; procedure, shortened: as §2
[40] = system: Rattus norvegicus; assay: In vivo accumulation of 5-HTP in hemisphere of rat brain at a dose of 0.1 umol/kg.; assay type: functional; procedure, shortened: as §2
[41] = system: Rattus norvegicus; assay: In vivo accumulation of DOPA in hemisphere of rat brain at a dose of 0.1 umol/kg.; assay type: functional; procedure, shortened: as §1
[42] = system: Rattus norvegicus; assay: In vivo accumulation of 5-HTP in brain stem of rat brain at a dose of 0.1 umol/kg.; assay type: functional; procedure, shortened: as §2
[43] = system: Rattus norvegicus; assay: In vivo accumulation of DOPA in striatum of rat brain at a dose of 0.1 umol/kg.; assay type: functional; procedure, shortened: as §1
[44] = system: Rattus norvegicus; assay: In vivo accumulation of DOPA in limbic of rat brain at a dose of 0.1 umol/kg.; assay type: functional; procedure, shortened: as §1
[45] = system: Rattus norvegicus; assay: In vivo accumulation of 5-HT in limbic of rat brain at a dose of 0.1 umol/kg.; assay type: functional, Limbic system; procedure, shortened: as §2
[46] = system: Rattus norvegicus; assay: In vivo accumulation of 5-HTP in limbic of rat brain at a dose of 0.1 umol/kg.; assay type: functional; procedure, shortened: as §2

## CCCN1CCC[C@H]2Cc3cccc(O)c3C[C@H]21
[1]
  ED50: > 0.05 mg/kg
[2]
  Control: 76.9% and 83.2%
[3]
  Control: 116%

## CCCN1CCC[C@H]2Cc3cccc(O)c3C[C@@H]21
[1]
  ED50: > 0.05 mg/kg
[2]
  Control: 91.4% and 87.5%
[3]
  Control: 98.8%

## CCCN1CCC[C@@H]2c3c(O)cccc3CC[C@H]21
[4]
  Control: 87%
[5]
  Control: 102.9%
[6]
  Control: 125.1%
[7]
  Control: 107.1%
[8]
  Control: 113.2%
[9]
  Control: 128.8%
[10]
  Control: 69.9%
[11]
  Control: 56.3%
[12]
  Control: 34%
[13]
  Control: 110.6%
[14]
  Control: 129.5%
[15]
  Control: 120.2%
[16]
  Control: 91.1% and 114.1%
[17]
  Control: 85.5% and 95.2%
[18]
  Control: 111.4% and 118.2%
[19]
  Control: 70.9%
[20]
  Control: 51.9%
[21]
  Control: 50.6%
[22]
  Control: 111%
[23]
  Control: 119%
[24]
  Control: 76.1%
[25]
  Control: 65.3%
[26]
  Control: 59.9%
[27]
  Control: 109.4%
[28]
  Control: 116.2%
[29]
  Control: 99.6%
[30]
  Control: 58.5%
[31]
  Control: 50.3%
[32]
  Control: 108.1%
[33]
  Control: 119.3%
[34]
  Control: 144.1%
[35]
  Control: 85.1%

## CCCN1CCC[C@H]2c3c(O)cccc3CC[C@@H]21
[36]
  Control: 93.2%
[4]
  Control: 110.1%
[5]
  Control: 133.3%
[37]
  Control: 98.1%
[7]
  Control: 81.6%
[8]
  Control: 134.9%
[38]
  Control: 55.3%
[10]
  Control: 51.5%
[11]
  Control: 44.7%
[39]
  Control: 123.1%
[13]
  Control: 108.2%
[14]
  Control: 115.8%
[16]
  Control: 115.9% and 107.8%
[17]
  Control: 107.3% and 111%
[40]
  Control: 74.7%
[19]
  Control: 60.8%
[20]
  Control: 43%
[41]
  Control: 97%
[22]
  Control: 114%
[42]
  Control: 90.8%
[24]
  Control: 70.7%
[25]
  Control: 61.1%
[43]
  Control: 109.3%
[27]
  Control: 113.6%
[28]
  Control: 117.6%
[30]
  Control: 52.3%
[44]
  Control: 95.9% and 124.5%
[45]
  Control: 126.7%
[32]
  Control: 138.1%
[33]
  Control: 170.1%
[46]
  Control: 85.1%
[35]
  Control: 69.7%

Reference: ChEMBL document CHEMBL1125228, “A 3-D model for 5-HT1A-receptor agonists based on stereoselective methyl-substituted and conformationally restricted analogues of 8-hydroxy-2-(dipropylamino)tetralin” (J Med Chem, 1991)
